Source: ChEMBL document CHEMBL3244038, “Synthesis and analgesic activity of human beta-endorphin” (1977)
Activity calls are given as the source filed them.

Key:
Mus musculus [1] = organism: Mus musculus; assay: Potency index, ratio of morphine AD50 to compound AD50 for analgesic activity in ICR mouse assessed as inhibition of thermal stimulus-induced response by hot-plate test; assay type: functional
Mus musculus [2] = assay: Analgesic activity in iv dosed ICR mouse assessed as inhibition of heat stimulus-induced tail flick response measured for 20 to 30 mins; assay type: functional, organism-based
How it was run: (§1)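 Male ICR mice, 25-30 g. Peptide given iv via the tail vein at 9.4, 18.8 or 28.2 mg/kg. Tail-flick latency to heat with a 10 s cutoff. Percent analgesia calculated against the pre-drug control latency. For line 10, naloxone hydrochloride 1 mg/kg sc was given 5 min before 20.1 mg/kg peptide. Mean ± SEM.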

Mus musculus [3] = assay: Analgesic activity in ICR mouse assessed as inhibition of heat stimulus-induced tail flick response at 0.38 ug, icv administered opiate antagonist naloxone at 10 mins post compound treatment measured for 30 to 60 mins; assay type: functional, organism-based
How it was run: (§2)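 Male ICR mice, 25-30 g. Peptide given icv (5 µl) over a dose range of 0.09-0.38 µg/mouse. Tail-flick latency was measured against noxious heat with a 10 s cutoff. Control latency was the mean of two pre-drug readings. Percent analgesia = (T1−T0)/(T2−T0)×100. For line 2, naloxone 1 mg/kg sc was given 10 min after the peptide. Mean ± SEM.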

Mus musculus [4] = assay: Analgesic activity in opiate antagonist naloxone hydrochloride-treated ICR mouse assessed as inhibition of heat stimulus-induced tail flick response at 20.1 mg/kg, iv measured for 20 to 30 mins; assay type: functional, organism-based; set-up: dose 20.1 mg/kg; how it was run: as §1
Mus musculus [5] = assay: Analgesic activity in icv dosed ICR mouse assessed as inhibition of thermal stimulus-induced response by hot-plate test in presence of opiate antagonist naloxone; assay type: functional, organism-based
Mus musculus [6] = assay: Potency index, ratio of morphine AD50 to compound AD50 for analgesic activity in icv dosed ICR mouse assessed as inhibition of heat stimulus-induced tail flick response; assay type: functional
Mus musculus [7] = assay: Potency index, ratio of morphine AD50 to compound AD50 for analgesic activity in icv dosed ICR mouse assessed as inhibition of acetic acid-induced writhing response; assay type: functional
Mus musculus [8] = assay: Analgesic activity in ICR mouse assessed as inhibition of acetic acid-induced writhing response at 0.38 ug, icv administered 5 mins prior to acetic acid challenge measured for 15 mins; assay type: functional, organism-based
How it was run: (§3)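 Male ICR mice, 25-30 g. Peptide given icv (5 µl) 5 min before i.p. 0.6% acetic acid (0.1 ml/10 g body weight). Writhes counted over 15 min.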

Mus musculus [9] = assay: Analgesic activity in opiate antagonist naloxone-treated ICR mouse assessed as inhibition of acetic acid-induced writhing response at 0.38 ug, icv administered 5 mins prior to acetic acid challenge measured for 15 mins; assay type: functional, organism-based; how it was run: as §3
Mus musculus [10] = assay: Analgesic activity in icv dosed ICR mouse assessed as inhibition of thermal stimulus-induced response by hot-plate test; assay type: functional, organism-based
How it was run: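 Male ICR mice, 25-30 g. Peptide given icv (5 µl). Hot-plate latency with a 60 s cutoff. Control latency was the mean of two pre-drug readings, with test latencies at various times after injection. Percent analgesia = (T1−T0)/(T2−T0)×100.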

Mus musculus [11] = assay: Potency index, ratio of morphine AD50 to compound AD50 for analgesic activity in iv dosed ICR mouse assessed as inhibition of heat stimulus-induced tail flick response; assay type: functional
Mus musculus [12] = assay: Analgesic activity in icv dosed ICR mouse assessed as inhibition of heat stimulus-induced tail flick response measured for 30 to 60 mins; assay type: functional, organism-based; how it was run: as §2
Mus musculus [13] = assay: Analgesic activity in icv dosed ICR mouse assessed as 50% inhibition of thermal stimulus-induced response measured for 60 to 90 mins by hot-plate test; assay type: functional
How it was run: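 Male ICR mice, 25-30 g. Peptide given icv (5 µl). Hot-plate latency with a 60 s cutoff. A twofold increase over the control latency (mean of two pre-drug readings) was the quantal criterion. AD50 with 95% confidence limits by Litchfield-Wilcoxon.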

Mus musculus [14] = assay: Analgesic activity in icv dosed ICR mouse assessed as 50% inhibition of acetic acid-induced writhing response administered 5 mins prior to acetic acid challenge measured for 60 to 90 mins; assay type: functional
Mus musculus [15] = assay: Analgesic activity iv dosed ICR mouse assessed as 50% inhibition of heat stimulus-induced tail flick response measured for 60 to 90 mins; assay type: functional
How it was run: (§4)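 Male ICR mice, 25-30 g. Tail-flick latency to heat with a 10 s cutoff. A twofold increase in latency over the pre-drug control was the quantal criterion. AD50 with 95% confidence limits by Litchfield-Wilcoxon.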

Mus musculus [16] = assay: Analgesic activity in icv dosed ICR mouse assessed as 50% inhibition of heat stimulus-induced tail flick response measured for 60 to 90 mins; assay type: functional; how it was run: as §4

Compound	Ratio (Mus musculus [1])	inhibition (Mus musculus [2])	inhibition (Mus musculus [3])	inhibition (Mus musculus [4])	inhibition (Mus musculus [5])	Ratio (Mus musculus [6])	Ratio (Mus musculus [7])	inhibition (Mus musculus [8])	inhibition (Mus musculus [9])	inhibition (Mus musculus [10])	Ratio (Mus musculus [11])	inhibition (Mus musculus [12])	AD50 (Mus musculus [13]) [nmol]	AD50 (Mus musculus [14]) [nmol]	AD50 (Mus musculus [15]) [µmol/kg]	AD50 (Mus musculus [16]) [nmol]
CC[C@H](C)[C@H](NC(=O)[C@H](C)NC(=O)[C@H](CC(N)=O)NC(=O)[C@H](CCCCN)NC(=O)[C@H](Cc1ccccc1)NC(=O)[C@H](CC(C)C)NC(=O)[C@@H](NC(=O)[C@@H](NC(=O)[C@H](CC(C)C)NC(=O)[C@@H]1CCCN1C(=O)[C@@H](NC(=O)[C@H](CCC(N)=O)NC(=O)[C@H](CO)NC(=O)[C@H](CCCCN)NC(=O)[C@H](CCC(=O)O)NC(=O)[C@H](CO)NC(=O)[C@@H](NC(=O)[C@H](CCSC)NC(=O)[C@H](Cc1ccccc1)NC(=O)CNC(=O)CNC(=O)[C@@H](N)Cc1ccc(O)cc1)[C@@H](C)O)[C@@H](C)O)C(C)C)[C@@H](C)O)C(=O)N[C@H](C(=O)N[C@@H](CCCCN)C(=O)N[C@@H](CC(N)=O)C(=O)N[C@@H](C)C(=O)N[C@@H](Cc1ccc(O)cc1)C(=O)N[C@@H](CCCCN)C(=O)N[C@@H](CCCCN)C(=O)NCC(=O)N[C@@H](CCC(=O)O)C(=O)O)[C@@H](C)CC	32.8	Dose-dependent effect	inactive	inactive	inactive	48.4	17.3	Active	inactive	Active	3.4	Dose-dependent effect				
CN1CC[C@]23c4c5ccc(O)c4O[C@H]2[C@@H](O)C=C[C@H]3[C@H]1C5 [MORPHINE]													0.031	0.026	3.32	0.026
H-YGGFMTSEKSQTPLVTLFKNAIIKNAHKKGQ-OH	17.5					33	19.5				3.5					
